Measured values as given in ChEMBL document CHEMBL3804777, “Identification and Preclinical Pharmacology of BMS-986104: A Differentiated S1P1 Receptor Modulator in Clinical Trials” (ACS Med Chem Lett, 2016).
The source made the active and inactive calls. No cut-off for these calls is given here.

Tests used:
Blood [1] = experiment: Drug metabolism in BALB/c mouse blood assessed as formation of phosphate ester metabolite at 10 mg/kg administered through oral gavage after 24 hrs by LC/MS/MS analysis; format: ADME, organism-based; settings: in vivo
Summary of the method: (§1)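 Mouse PK study: alcohol prodrug given orally at 10 mg/kg, and formation of the phosphate metabolite in blood measured.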

Mus musculus [2] = experiment: Reduction in Fcgr4 gene expression in SCID mouse with CD45RBhiCD4+ T-cell transfer-induced colitis model of inflammatory bowel disease at 1 mg/kg, po dosed daily for 5 weeks by RT-PCR method; format: functional; set-up: scale not given: the % may be the effect or the level left
Summary of the method: (§2)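 CD45RBhiCD4+ T-cell transfer colitis in mice; oral dosing at 1 mg/kg/day for 5 weeks, compared with vehicle. Read-outs: body weight, colon length, and colon gene expression by RT-PCR (IFN-γ, IL-2, CD4, B220, CD11b, Fcgr4, Ifit1, OASL2).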

Mus musculus [3] = experiment: Reduction in colon tissue damage in SCID mouse with CD45RBhiCD4+ T-cell transfer-induced colitis model of inflammatory bowel disease at 1 or 5 mg/kg, po dosed every other day for 5 weeks by H and E staining method; format: functional, organism-based
Summary of the method: (§3)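 CD45RBhiCD4+ T-cell transfer colitis in mice; oral alternate-day dosing for 5 weeks, compared with vehicle. Read-outs: body weight, colon length, histological colon inflammation and tissue damage, and colon gene expression by RT-PCR (IFN-γ, IL-2, CD4, B220, CD11b, Fcgr4, Ifit1, OASL2).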

[4] = Drug metabolism in BALB/c mouse whole blood assessed as whole blood phosphate area ratio at 10 uM after 4 hrs by LC/MS/MS analysis; format: ADME, tissue-based
Summary of the method: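 Mouse whole blood incubated with the amino-alcohol prodrug; phosphorylated product measured by LC/MS/MS after 4 h to give the relative extent of phosphate ester formation.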

Blood [5] = experiment: Drug metabolism in BALB/c mouse blood assessed as formation of phosphate metabolite at 1 mg/kg administered through oral gavage after 24 hrs by LC/MS/MS analysis; format: ADME, organism-based; settings: in vivo
Summary of the method: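 Single oral 1 mg/kg dose in mice; phosphate level in blood determined at 24 h postdose.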

Mus musculus [6] = experiment: Pulmonary toxicity in BALB/c mouse assessed as BAL protein levels at 0.5 mg/kg, po after 24 by hematology analysis (reference value: 8.2 to 8.3 mg/dL); format: organism-based; settings: in vivo
[7] = Oral bioavailability in mouse at 1 mg/kg; format: ADME, organism-based; settings: in vivo
[8] = Plasma clearance in mouse at 0.5 mg/kg, iv; format: ADME, organism-based
Mus musculus [9] = experiment: Reduction of blood lymphocyte level in BALB/c mouse at 1 mg/kg administered through oral gavage after 24 hrs by hematology analysis; format: functional; set-up: scale not given: the % may be the effect or the level left
Summary of the method: (§4)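 Mice given a single oral 1 mg/kg dose; circulating lymphocytes counted 24 h later as the pharmacodynamic marker.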

Mus musculus [10] = experiment: Reduction in blood lymphocyte level in BALB/c mouse at 1 mg/kg, po after 24 hrs by hematology analysis; format: functional, organism-based; summary of the method: as §4
Blood [11] = experiment: Drug metabolism in BALB/c mouse blood assessed as formation of phosphate ester metabolite at 10 mg/kg administered through oral gavage after 4 hrs by LC/MS/MS analysis; format: ADME, organism-based; settings: in vivo; summary of the method: as §1
Mus musculus [12] = experiment: Reduction in IFNgamma gene expression in SCID mouse with CD45RBhiCD4+ T-cell transfer-induced colitis model of inflammatory bowel disease at 1 mg/kg, po dosed daily for 5 weeks by RT-PCR method; format: functional; set-up: scale not given: the % may be the effect or the level left; settings: in the assay text read “dosed on alternate days” for “dosed daily”
Mus musculus [13] = experiment: Reduction in B220 gene expression in SCID mouse with CD45RBhiCD4+ T-cell transfer-induced colitis model of inflammatory bowel disease at 1 mg/kg, po dosed daily for 5 weeks by RT-PCR method; format: functional; set-up: scale not given: the % may be the effect or the level left; settings: in the assay text read “dosed on alternate days” for “dosed daily”
Mus musculus [14] = experiment: Reduction in body weight loss in SCID mouse with CD45RBhiCD4+ T-cell transfer-induced colitis model of inflammatory bowel disease at 1 or 5 mg/kg, po dosed every other day for 5 weeks; format: functional, organism-based; summary of the method: as §3
Mus musculus [15] = experiment: Reduction in Ifit1 gene expression in SCID mouse with CD45RBhiCD4+ T-cell transfer-induced colitis model of inflammatory bowel disease at 1 mg/kg, po dosed daily for 5 weeks by RT-PCR method; format: functional; set-up: scale not given: the % may be the effect or the level left; summary of the method: as §2
Mus musculus [16] = experiment: Reduction in colon inflammation in SCID mouse with CD45RBhiCD4+ T-cell transfer-induced colitis model of inflammatory bowel disease at 1 or 5 mg/kg, po dosed every other day for 5 weeks by H and E staining method; format: functional, organism-based; summary of the method: as §3
Mus musculus [17] = experiment: Induction of colon length shortening in SCID mouse with CD45RBhiCD4+ T-cell transfer-induced colitis model of inflammatory bowel disease at 1 or 5 mg/kg, po dosed every other day for 5 weeks; format: functional, organism-based; summary of the method: as §3
Mus musculus [18] = experiment: Reduction in CD11b gene expression in SCID mouse with CD45RBhiCD4+ T-cell transfer-induced colitis model of inflammatory bowel disease at 1 mg/kg, po dosed daily for 5 weeks by RT-PCR method; format: functional; set-up: scale not given: the % may be the effect or the level left; settings: in the assay text read “dosed on alternate days” for “dosed daily”
[19] = Volume of distribution at steady state in mouse at 0.5 mg/kg, iv; format: ADME, organism-based; settings: in vivo, read-out: Vdss
Mus musculus [20] = experiment: Reduction in lymphocyte level in BALB/c mouse assessed as blood lymphocyte level at 30 mg/kg, po after 24 hrs by hematology analysis (reference value: 5.13 to 8.02 10^3/mm3); format: functional
Mus musculus [21] = experiment: Pulmonary toxicity in BALB/c mouse assessed as BAL protein levels at 30 mg/kg, po after 24 by hematology analysis (reference value: 8.2 to 8.3 mg/dL); format: organism-based; settings: in vivo
Mus musculus [22] = experiment: Reduction in CD4 gene expression in SCID mouse with CD45RBhiCD4+ T-cell transfer-induced colitis model of inflammatory bowel disease at 1 mg/kg, po dosed daily for 5 weeks by RT-PCR method; format: functional; set-up: scale not given: the % may be the effect or the level left; settings: in the assay text read “dosed on alternate days” for “dosed daily”
Mus musculus [23] = experiment: Reduction in OASL2 gene expression in SCID mouse with CD45RBhiCD4+ T-cell transfer-induced colitis model of inflammatory bowel disease at 1 mg/kg, po dosed daily for 5 weeks by RT-PCR method; format: functional; set-up: scale not given: the % may be the effect or the level left; summary of the method: as §2
Mus musculus [24] = experiment: Reduction in lymphocyte level in BALB/c mouse assessed as blood lymphocyte level at 0.5 mg/kg, po after 24 hrs by hematology analysis (reference value: 5.13 to 8.02 10^3/mm3); format: functional
Mus musculus [25] = experiment: Pulmonary toxicity in BALB/c mouse assessed as BAL protein levels at 10 mg/kg, po after 24 by hematology analysis (reference value: 8.2 to 8.3 mg/dL); format: organism-based; settings: in vivo
Mus musculus [26] = experiment: Reduction in IL2 gene expression in SCID mouse with CD45RBhiCD4+ T-cell transfer-induced colitis model of inflammatory bowel disease at 1 mg/kg, po dosed daily for 5 weeks by RT-PCR method; format: functional; set-up: scale not given: the % may be the effect or the level left; settings: in the assay text read “dosed on alternate days” for “dosed daily”
Mus musculus [27] = experiment: Reduction in lymphocyte level in BALB/c mouse assessed as blood lymphocyte level at 10 mg/kg, po after 24 hrs by hematology analysis (reference value: 5.13 to 8.02 10^3/mm3); format: functional

## CCCCCC[C@@H]1CCc2cc([C@H]3CC[C@](N)(CO)C3)ccc2C1 [BMS-986104]
Blood [1]
  Drug metabolism: 202 nM
Mus musculus [2]
  Activity: 50%
Mus musculus [3]
  Activity: Dose-dependent effect
[4]
  Ratio: 0.6
Blood [5]
  Drug metabolism: 27 nM
Mus musculus [6]
  Activity: 7.67 mg/dL
[7]
  bioavailability: 65%
[8]
  clearance: 20 mL/min/kg
Mus musculus [9]
  Activity: 88%
Mus musculus [10]
  Activity: Active
Blood [11]
  Drug metabolism: 41 nM
Mus musculus [12]
  Activity: 45%
Mus musculus [13]
  Activity: 47%
Mus musculus [14]
  inhibition: Dose-dependent effect
Mus musculus [15]
  Activity: 42%
Mus musculus [16]
  Activity: Dose-dependent effect
Mus musculus [17]
  Activity: Dose-dependent effect
Mus musculus [18]
  Activity: 41%
[19]
  Vd: 60 L/kg
Mus musculus [20]
  Activity: 0.52 ×10³ /mm3
Mus musculus [21]
  Activity: 10 mg/dL
Mus musculus [22]
  Activity: 51%
Mus musculus [23]
  Activity: 41%
Mus musculus [24]
  Activity: 1.65 ×10³ /mm3
Mus musculus [25]
  Activity: 8.25 mg/dL
Mus musculus [26]
  Activity: 63%
Mus musculus [27]
  Activity: 0.51 ×10³ /mm3
